What all share (type): functional
One assay deals with Microsporum. The assay is described as follows: Antifungal activity against Microsporum gypseum after 7 days. The settings on record: 168 h. In outline: (§1)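 Fungal strains were taken from Sabouraud medium into nutrient broth and grown 3–5 days at 25 °C. They were vortexed 4–5 min with sterile beads, and the suspensions were adjusted to absorbance 0.5 at 500 nm. Eight serial dilutions were made in microplates, and all wells except the positive control received standardized inoculum. MIC was the lowest concentration giving no visible growth.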

A further assay concerns Trichophyton tonsurans. The assay is described as follows: Antifungal activity against Trichophyton tonsurans after 7 days. Particulars: 168 h. An outline of the steps:
as §1

The next assay has as its system Klebsiella pneumoniae. The assay is described as follows: Antibacterial activity against Klebsiella pneumoniae after 24 hrs by micro-broth dilution technique. In outline:
(§2)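 Mueller-Hinton broth microdilution. Test compounds were serially diluted two-fold in DMSO. The inoculum was grown in broth overnight at 37 °C, then diluted to a final 10⁵ cfu/ml in the tray. Trays were covered and incubated at 37 °C for about 24 h. MIC was the lowest concentration inhibiting visible growth.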
A general note: Dilution methods test growth across graded concentrations, often in twofold steps.

Another assay concerns Pseudomonas aeruginosa. The assay is described as follows: Antibacterial activity against Pseudomonas aeruginosa after 24 hrs by micro-broth dilution technique. In outline:
as §2

The test system of another assay is Staphylococcus aureus. The assay is described as follows: Antibacterial activity against Staphylococcus aureus after 24 hrs by micro-broth dilution technique. An outline of the steps: as §2
The next assay deals with Escherichia coli. The assay is described as follows: Antibacterial activity against Escherichia coli after 24 hrs by micro-broth dilution technique. An outline of the steps:
as §2

Each structure is given as a SMILES string. ≈ marks a conversion by molar mass, not a printed value. Bounds are passed on as bounds.

Drawing on ChEMBL document CHEMBL1143781, “Synthesis, in vitro antibacterial and antifungal evaluations of 2-amino-4-(1-naphthyl)-6-arylpyrimidines” (2007), this text covers MIC for eleven molecules.

`Clc1ccc(COC(Cn2ccnc2)c2ccc(Cl)cc2Cl)c(Cl)c1` (stereo not given) [MICONAZOLE]: the MIC in the assay on Microsporum and in the assay with Trichophyton tonsurans was 0.2 µg/mL (≈ 0.481 µM) in each case.
In the case of `Nc1nc(-c2ccc([N+](=O)[O-])cc2)cc(-c2cccc3ccccc23)n1`, the MIC (commonly the lowest concentration that inhibits growth of the organism) in the assay with Klebsiella pneumoniae was 15.3 µg/mL (≈ 44.8 µM); with Pseudomonas aeruginosa it was 11.9 µg/mL (≈ 34.8 µM); in the assay on Staphylococcus aureus, 25.6 µg/mL (≈ 74.9 µM); against Microsporum, 25 µg/mL (≈ 73 µM); with Trichophyton tonsurans, 25 µg/mL (≈ 73 µM); in the assay on Escherichia coli it was 16.6 µg/mL (≈ 48.6 µM).
In the case of `Nc1nc(-c2ccccc2Cl)cc(-c2cccc3ccccc23)n1`, the MIC in the assay on Klebsiella pneumoniae is 5.38 µg/mL (≈ 16.2 µM); with Pseudomonas aeruginosa, 6.4 µg/mL (≈ 19.3 µM); in the assay with Staphylococcus aureus, 40 µg/mL (≈ 121 µM); against Microsporum, 25 µg/mL (≈ 75.3 µM); with Trichophyton tonsurans, 25 µg/mL (≈ 75.3 µM); with Escherichia coli it was above 60 µg/mL.
As to `CC1(C)S[C@@H]2[C@H](NC(=O)[C@H](N)c3ccccc3)C(=O)N2[C@H]1C(=O)O` [AMPICILLIN], the MIC with Klebsiella pneumoniae came out at 1.8 µg/mL (≈ 5.15 µM); in the assay with Pseudomonas aeruginosa, 1.8 µg/mL (≈ 5.15 µM); against Staphylococcus aureus it was 1 µg/mL (≈ 2.86 µM); with Escherichia coli, 1.65 µg/mL (≈ 4.72 µM).
Consider `COc1ccc(-c2cc(-c3cccc4ccccc34)nc(N)n2)cc1`, for which the MIC in the assay on Klebsiella pneumoniae is 9.31 µg/mL (≈ 28.4 µM); against Pseudomonas aeruginosa, 10.2 µg/mL (≈ 31.2 µM); in the assay on Staphylococcus aureus, above 60 µg/mL; with Microsporum, 25 µg/mL (≈ 76.4 µM); against Trichophyton tonsurans, 25 µg/mL (≈ 76.4 µM); in the assay on Escherichia coli, above 60 µg/mL.
As for `Nc1nc(-c2ccc(Cl)cc2)cc(-c2cccc3ccccc23)n1`, the MIC was found to be 19.8 µg/mL (≈ 59.7 µM) with Klebsiella pneumoniae; 21.9 µg/mL (≈ 66 µM) in the assay on Pseudomonas aeruginosa; 12.3 µg/mL (≈ 37.1 µM) in the assay with Staphylococcus aureus; 5.55 µg/mL (≈ 16.7 µM) against Microsporum; 2.8 µg/mL (≈ 8.44 µM) against Trichophyton tonsurans; 13.5 µg/mL (≈ 40.7 µM) in the assay with Escherichia coli.
For the molecule `Nc1nc(-c2ccc(F)cc2)cc(-c2cccc3ccccc23)n1`, the MIC came out at 2.55 µg/mL (≈ 8.09 µM) with Klebsiella pneumoniae; 5.45 µg/mL (≈ 17.3 µM) in the assay on Pseudomonas aeruginosa; 7.3 µg/mL (≈ 23.1 µM) against Staphylococcus aureus; 5.9 µg/mL (≈ 18.7 µM) against Microsporum; 2.2 µg/mL (≈ 6.98 µM) against Trichophyton tonsurans; 8.1 µg/mL (≈ 25.7 µM) with Escherichia coli.
For `Nc1nc(-c2ccccc2)cc(-c2cccc3ccccc23)n1`, the MIC in the assay with Klebsiella pneumoniae is 5.5 µg/mL (≈ 18.5 µM); with Pseudomonas aeruginosa it was 6.59 µg/mL (≈ 22.2 µM); in the assay on Staphylococcus aureus, above 60 µg/mL; in the assay on Microsporum, 25 µg/mL (≈ 84.1 µM); in the assay with Trichophyton tonsurans, 25 µg/mL (≈ 84.1 µM); with Escherichia coli, 42 µg/mL (≈ 141 µM).
Turning to `Nc1nc(-c2cccc([N+](=O)[O-])c2)cc(-c2cccc3ccccc23)n1`, the MIC was 14.3 µg/mL (≈ 41.7 µM) with Klebsiella pneumoniae; 18.2 µg/mL (≈ 53.2 µM) against Pseudomonas aeruginosa; 29.1 µg/mL (≈ 85 µM) with Staphylococcus aureus; 25 µg/mL (≈ 73 µM) in the assay with Microsporum; 25 µg/mL (≈ 73 µM) against Trichophyton tonsurans; 19.5 µg/mL (≈ 57 µM) against Escherichia coli.
For `COc1ccccc1-c1cc(-c2cccc3ccccc23)nc(N)n1`, the MIC with Klebsiella pneumoniae was 8.22 µg/mL (≈ 25.1 µM); in the assay on Pseudomonas aeruginosa it was 9.18 µg/mL (≈ 28 µM); in the assay with Staphylococcus aureus, above 60 µg/mL; in the assay with Microsporum, 25 µg/mL (≈ 76.4 µM); in the assay on Trichophyton tonsurans it was 25 µg/mL (≈ 76.4 µM); in the assay with Escherichia coli, 36 µg/mL (≈ 110 µM).
Take `Nc1nc(-c2cccc(Cl)c2)cc(-c2cccc3ccccc23)n1`: the MIC against Klebsiella pneumoniae came to 6.38 µg/mL (≈ 19.2 µM); in the assay with Pseudomonas aeruginosa it was 7.42 µg/mL (≈ 22.4 µM); with Staphylococcus aureus, 39 µg/mL (≈ 118 µM); against Microsporum, 25 µg/mL (≈ 75.3 µM); in the assay on Trichophyton tonsurans it was 25 µg/mL (≈ 75.3 µM); in the assay with Escherichia coli, 41 µg/mL (≈ 124 µM).
